Laboratory results: ChEMBL document CHEMBL4513216, “Probing the Open Global Health Chemical Diversity Library for Multistage-Active Starting Points for Next-Generation Antimalarials” (ACS Infect Dis, 2020)

Assay: Toxicity liver stage against HepG2, at 10uM
Format: cell-based
Parameters: test concentration 10 uM, cell line HepG2-A16-CD81EGFP
Conditions: human, HepG2-A16-CD81EGFP cells; read-out: INHIBITION
Summary of the method: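 Uninfected HepG2-A16-CD81EGFP cells, 3 × 10^3 per well, 1536-well, plated on prespotted compound at 10 μM final, parasite-free screening media added to match infected plates; puromycin 10 μM positive, DMSO 0.5% negative; run in parallel with 48 h PbLuc assay at 37 °C, 5% CO2; viability by CellTiter-Glo luminescence, normalized to controls.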

| SMILES | cytotoxicity at 10 µM [%] |
| --- | --- |
| Cn1ncc2c(N3CCCC4(CCNC4)C3)nc(C(C)(C)C)nc21 (stereo not given) | -45.8 |
| CN1CCO[C@@H]2CN(C(=O)Cc3cccs3)CC[C@@H]2C1 | -103 |
| CCS(=O)(=O)N1CCCC2(COCCN(c3ccccn3)C2)C1 (stereo not given) | -1.02 |
| CC(=O)N1CCN(C(=O)C[C@@H]2C[C@@H](C(C)C)[C@H](CC#N)C=C2C)CC1 | -1.01 |
| Cc1nccc([C@@H]2C[C@@H]3CCN(Cc4cccs4)C[C@H]3O2)n1 | -143 |
| CCOc1ccc(CN2CCC(c3ccn[nH]3)C2)cc1CO (stereo not given) | 0.845 |
| CSCCNC(=O)c1ccc(OC2CCN(CC(C)(C)C)CC2)c(Cl)c1 | -10.9 |
| CCc1nnc(Nc2cccc(C3CCCN(CC(C)(C)C)C3)n2)s1 (stereo not given) | -33.9 |
| CC(CCNC(=O)N1CCC1)N(C)C(=O)OC(C)(C)C (stereo not given) | -5.61 |
| CSc1ncnc(NCc2ccccc2F)c1C#N | 1.67 |
| CN(CC1(O)CCCN(CCC2CCCCC2)C1=O)C1CCOCC1 (stereo not given) | 12.7 |
| OCc1cnc(Nc2ccccc2)nc1 | 11.3 |
| CN1CCN(C(=O)Cn2ccc3c(Cl)cccc32)CC1 | 2.08 |
| COCc1cnc2n1CCN(C(=O)c1cn(C)c3ccccc13)C2C (stereo not given) | -108 |
| O=C1NCC2(CCCN(Cc3ccncc3)C2)Oc2ccccc21 (stereo not given) | -13.8 |
| COC1CCCN(C(=O)NCC(F)F)C1 (stereo not given) | 7.51 |
| Cc1nonc1C1CCCN1C(=O)c1cn2ccsc2n1 (stereo not given) | 9.59 |
| O=C(CCc1cc2n(n1)CCCNC2)N1CCC(N2CCOC2=O)CC1 | 6.05 |
| CN1C(=O)C2(CCCN(C(=O)c3ccc(=O)n(C)n3)C2)c2ccccc21 (stereo not given) | 4.65 |
| Cn1ccc2c(C(=O)N3CCC(C(N)=O)CC3)cccc21 | 2.92 |
| C=Cc1ccc(C(=O)N2CCCC(Nc3ccc(F)cc3)C2)cc1 (stereo not given) | -22.1 |
| CCOCc1cnc2n1CCN(Cc1scnc1C)C2C (stereo not given) | 8.85 |

| SMILES | cytotoxicity at 10 µM [%] |
| --- | --- |
| Cc1ncoc1C(=O)N1CCOC(Cc2ccccc2)C1 (stereo not given) | 2.23 |
| CCSCCNc1nc(-c2ccccn2)nc2c1c(C)nn2C | 6.35 |
| CN(Cc1cccnc1)C1CC2(CCN(C(=O)c3cnccn3)CC2)C1 | -0.733 |
| CCc1nc2n(n1)CC(NCc1cnc(N(CC)CC)s1)CC2 (stereo not given) | 7.39 |
| CC(C)c1nc(CN2CCCC2c2cnn(C)c2)cs1 (stereo not given) | 0.0791 |
| Cc1cc(-n2nc(C3CC3)nc2-c2csnn2)ccn1 | 6.37 |
| O=C(CCOc1ccccc1F)N1CCOCC1 | -4.4 |
| Cc1cc(=O)n(CCNS(=O)(=O)c2ccc(F)c(Cl)c2)cn1 | 1.18 |
| O=C(O)[C@]12CCCN(Cc3ccncc3)[C@@H]1CCN(c1cnccn1)C2 | 20.4 |
| CCc1nc(CN2CCCN(c3nc4ccccc4o3)CC2)no1 | -22.5 |
| CC1(C)CNC(=O)c2nc(C3CCCN(S(C)(=O)=O)C3)[nH]c2C1 (stereo not given) | 0.611 |
| Cc1ccnc(CC(C)N(C)Cc2ccc3c(c2)CCO3)c1 (stereo not given) | 1.63 |
| Cc1noc(C)c1CN1C(=O)[C@@H]2CC[C@H]1CN(Cc1cccc(O)c1)C2 | 4.42 |
| C=C(C)CN(Cc1cccc(O)c1)C1CCC(O)CC1 (stereo not given) | 17.3 |
| COCCCN(Cc1cnc(-c2cccs2)nc1)C1CCN(C)CC1 | -3.85 |
| CS(=O)(=O)CCNC(=O)N(Cc1ccoc1)C1CCCCC1 | 5.72 |
| O=C(NCCCn1cnnc1)C1CCCN(C2CCCC2)C1 (stereo not given) | -0.121 |
| O=S(=O)(CC1CCCN1S(=O)(=O)C1CC1)c1ccccc1 (stereo not given) | -5.75 |
| CC(C)C(=O)NCCNC(=O)C12CCC(=O)N1c1cc(Cl)ccc1S2 (stereo not given) | 15.3 |
| Cc1ccc2cc(CN(C)Cc3nccs3)c(=O)[nH]c2c1 | 2.91 |
| CN(Cc1noc(C2CC2)n1)C1CCN(Cc2cccc(F)c2F)C1 (stereo not given) | -13 |
| O=C(N1CCCC1)N1CCC[C@]2(C[C@@H](Oc3ncccc3F)CO2)C1 | -0.269 |

| SMILES | cytotoxicity at 10 µM [%] |
| --- | --- |
| COCCCC1CCCCN1C(=O)c1ccc(SCCO)cc1 (stereo not given) | -50 |
| COC1COC2(CCN(Cc3ccc4ccccc4n3)CC2)C1 (stereo not given) | 5.05 |
| COc1c(CNCc2ccnc(N3CCCC3)c2)c(C)nn1C | 4.31 |
| COc1ccccc1CCN(C)Cc1nc(N)nc(N(C)C)n1 | 6.96 |
| CC(C)c1cc(C(=O)N2Cc3ccccc3CC2C(=O)O)nn1C (stereo not given) | 7.97 |
| Cc1cnn(CCNCc2nnc(C3CC3)o2)c1 | -7.89 |
| Cc1ccc2c(c1)SCC(=O)N2CC(=O)N1CCCC1c1cc(C)on1 (stereo not given) | 1.28 |
| NC(=O)C1CCN(c2nc3nccc(-c4cccnc4)c3c(=O)[nH]2)CC1 | 12.1 |
| CCNC(=O)[C@@H]1C[C@H](NC(=O)c2cncnc2C)CN1CCCSC | -11.7 |
| CCOc1ccc(C#N)cc1NCC(=O)NC(=O)Nc1ccccc1 | -11.8 |
| NS(=O)(=O)NCc1cc(-c2ccco2)n(CC(F)(F)F)n1 | -4.41 |
| Cc1ccc(S(=O)(=O)c2ncccc2CN2CCN(C)CC2)cc1 | -51.3 |
| c1cncc(-c2ncnc3c2CCN(Cc2ccsc2)CC3)c1 | 8.74 |
| O=C(NCc1ccccc1-n1cccn1)N1CCN2CCCCC2C1 (stereo not given) | -1.2 |
| CC(NCCN1CCC(N(C)C)CC1)c1ccc(Cl)s1 (stereo not given) | 25.9 |
| CCN(Cc1ccco1)C(=O)NCC(c1cccs1)N(C)C (stereo not given) | 16.3 |
| Cc1cc(C)nc(N2CCCC2c2cccnc2)n1 (stereo not given) | 0.997 |
| Cn1ccc(NC(=O)NC2CCCN(c3ccccc3Cl)C2=O)n1 (stereo not given) | -49.4 |
| O=c1cc(CN2C[C@@H]3CC[C@H]2CN(Cc2ccccc2)C3)[nH]c(=O)[nH]1 | 8.89 |
| COC(=O)C1C=CCN1C(=O)c1cc(COc2ccccc2)[nH]n1 (stereo not given) | -4.45 |
| COCc1noc(C2(c3ccc(Cl)cc3)CCOCC2)n1 | 1.86 |
| Cc1noc(OCc2ccc(C#N)cc2)n1 | -10.2 |

| SMILES | cytotoxicity at 10 µM [%] |
| --- | --- |
| Cc1ccc(N2CCCN(C(=O)C3CCCO3)CC2)nn1 (stereo not given) | -11.1 |
| CCN(CCc1nc2cc(C)ccc2[nH]1)C(=O)[C@@H](N)CCSC | -9.28 |
| N#CCCN(C(=O)CN1CCCC1c1cccs1)c1ccccc1F (stereo not given) | -9.1 |
| O=C(NCc1cnc2n1CCN(Cc1nccs1)C2)c1ccno1 | -104 |
| CC1CCC(NS(=O)(=O)CC(=O)NC(C2CC2)C2CC2)CC1 (stereo not given) | -2.8 |
| CC(C)COC(C)C(=O)NCc1cc(F)cc(F)c1 (stereo not given) | 3.37 |
| CC(C)=CCN1C[C@@H](C(=O)O)C[C@H](C(=O)Nc2ccc(C)nc2)C1 | 5.67 |
| CC(C)C(C(=O)N1CCN(c2ccncc2)CC1)n1cncn1 (stereo not given) | -9.35 |
| O=C1CC2(CCCNC2)C(=O)N1Cc1cccc(Cl)c1 (stereo not given) | -1.19 |
| Cc1ccccc1CC(=O)N1C[C@@H]2COC[C@]2(CN(C)C)C1 | 3.79 |
| c1ccc(-n2nnnc2CNCc2ccc3c(c2)OCCO3)cc1 | 9.35 |
| CCc1ccc(CN2C[C@@H](C)C3(CCN(CC(=O)N(C)C)C3=O)C2)o1 (stereo not given in full) | 1.11 |
| O=C1CO[C@@H]2CN(Cc3ccncc3)C[C@H]2N1Cc1ccncc1 | -85 |
| CN(CC(F)(F)F)C(=O)CNC(=O)Cc1ccccc1O | 6.31 |
| Cc1cnn(CC2CN(Cc3nc(-c4ccccn4)no3)CCO2)c1 (stereo not given) | -22.6 |
| N#Cc1nccnc1N1CCC(c2nc(C(F)(F)F)c[nH]2)CC1 | 4.25 |
| COc1ncccc1CN1C[C@H]2CCN(c3ncccn3)C[C@H]2C1 | 2.66 |
| CCn1cc(C#N)c(=O)c2cc(Br)ccc21 | 1.35 |
| CC1(C)Oc2ccc(S(=O)(=O)NCCCn3ccnc3)cc2NC1=O | 14.5 |
| CC(C)N(CCO)C(=O)C1CCC(=O)N(CCc2ccc(Cl)cc2)C1 (stereo not given) | -8.27 |
| CC1CCN(Cc2cc(=O)[nH]c(=O)[nH]2)CC1 | 9.95 |
| CCN(c1ccc(C(=O)NCc2ccnc(C)n2)cc1)C(C)C | -8.78 |

| SMILES | cytotoxicity at 10 µM [%] |
| --- | --- |
| NC(=O)CN1CCCN(C(=O)Cc2ccc(F)cc2)CC1 | -9.17 |
| COc1ccc(Oc2ncccc2C(N)=O)cc1CN1CCCC1 | 0.0453 |
| OC(CNC1CCSCC1)c1cccc(OCc2ccccc2)c1 (stereo not given) | 8.22 |
| CNC(=O)C1CN(c2ncccn2)CCN1Cc1ccccc1 (stereo not given) | 14.3 |
| COc1cccc(-c2ncc(CN3CC[C@H](CO)[C@@H](O)C3)s2)c1 | 4.23 |
| CNC(=O)COc1cccc(CNC(=O)c2c(C)noc2C)c1 | -4.93 |
| C=Cn1ncc(CN2C[C@@H]3C[C@@H](O)CN3C[C@@H]2Cc2ccccc2)c1C | 4.02 |
| Cc1nc([C@H]2C[C@@H]3CCN(Cc4scnc4C)C[C@H]3O2)no1 | -129 |
| NC(=O)CN1CCCC1c1csc(Nc2cnccn2)n1 (stereo not given) | -11.2 |
| Cc1csc(N2CCN(Cc3ccn(C)c(=O)c3)CC2)n1 | 8.08 |
| N[C@@H]1c2ccccc2C2(CCN(C(=O)c3cncc(Cl)c3)CC2)[C@H]1O | -2.78 |
| Cc1ccc2ncn(C(C)Cn3cccn3)c(=O)c2c1 (stereo not given) | 4.4 |
| CC(C)c1ncc2c(n1)CN(Cc1ccc(C(N)=O)cc1)CC2 | -14.2 |
| CC(=O)N1CCCC1(C(=O)N1CCCC1)c1cnccn1 (stereo not given) | 0.142 |
| Cc1ccc(C(=O)N2C[C@@H]3OCCN(CC4CCCC4)[C@@H]3C2)cn1 | -76 |
| CN1CCCCC12Cc1ccccc1CN(C(=O)C1CCCC1)C2 (stereo not given) | 2.88 |
| CSCc1noc(CNC(=O)C2CCN(C3CCCCC3)CC2)n1 | 8.45 |
| CCc1cc(N2CCC(NC(=O)CCC3CCCO3)CC2)ncn1 (stereo not given) | 8.31 |
| CC(C)CCn1cc(C(C(=O)O)N2CCSCC2)cn1 (stereo not given) | -1.17 |
| CNC(=O)[C@@H]1CCO[C@@H]2CCN(Cc3ccsc3)C[C@H]21 | -78.3 |
| O=C(NCCNC(=O)C1CCCCC1)NCCn1cccc1 | 2.89 |
| CCC1CN(c2ncnc3nc[nH]c23)CCO1 (stereo not given) | 19.5 |
